The text below walks through data of ChEMBL document CHEMBL1133503 (J Med Chem, 2000).

pIC50: −log10 of the molar value.

The species named for assay [1] is Rattus norvegicus. Description: Bioreduction experiment was conducted by incubation of the sulfoxides with rat liver S-9 fractions in aerobic conditions(N2, menadione). The class given is functional. The essentials:
(§1)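 Rat liver S-9 fraction incubated with sulfoxide at 37 °C for 30 min with shaking. Aerobic vials were left open to air. Anaerobic vials were purged with N2 for 10 min before the compound was injected. Cofactor was NADPH, benzaldehyde, 2-hydroxypyrimidine or acetaldehyde, or none. Controls were boiled S-9 and S-9 without cofactors. For menadione, S-9 was preincubated aerobically with 1 equiv for 30 min, then benzaldehyde was added. Sulfide or sulfone was measured by HPLC or TLC densitometry.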

For assay [2], the species on record is Rattus norvegicus. Description: Bioreduction experiment was conducted by incubation of the sulfoxides with rat liver S-9 fractions in aerobic conditions(air, benzaldehyde). It is filed as functional. The essentials:
as §1

The species named for assay [3] is Rattus norvegicus. The assay is described as follows: Bioreduction experiment was conducted by incubation of the sulfoxides with rat liver S-9 fractions in aerobic conditions(N2, NADPH). The class given is functional. The essentials:
as §1

Assay [4] in a line: Hypoxia-selective cytotoxicity required to reduce cell survival to 10% of controls using V-79 cells in the clonogenic assay, with air. The class given is functional. The following applies: Cricetulus griseus, V79. The essentials:
(§2)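 V-79 cells (500 000 per bottle) grown 20 h in MEM with 10% FBS. Hypoxic set gassed 2 h at 37 °C with humidified 95% N2/5% CO2. Drug in ethanol/water or DMF injected through septa. Exposure 3 h under air or hypoxia. Cells trypsinised, counted by trypan blue, 500 plated in triplicate for 6–8 days. Colonies stained with crystal violet, survival relative to solvent control.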

The species named for assay [5] is Rattus norvegicus. Description: Bioreduction experiment was conducted by incubation of the sulfoxides with rat liver S-9 fractions in aerobic conditions(air, NADPH). It is filed as functional. The essentials:
as §1

The species named for assay [6] is Rattus norvegicus. The assay is described as follows: Bioreduction experiment was conducted by incubation of the sulfoxides with rat liver S-9 fractions in anaerobic conditions (N2). It is filed as functional. The essentials:
as §1

The species entered for assay [7] is Rattus norvegicus. Description: Reduction potential (SCE) determined by differential pulse polarography of the sulfoxides […]. It is filed as functional.
Assay [8] is described as follows: Relative cytotoxicity is expressed as the ratio of the IC50 values of the corresponding sulfide to sulfoxide or to sulfone. It is filed as functional, Cricetulus griseus. The essentials: (§3)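 V-79 cells (about 7 × 10³ per 100 μL) preincubated 24 h, then exposed to drug for 3 h under oxic conditions. Washed 5× with HBSS and grown 48 h more. Fixed with TCA and stained with SRB. Bound dye dissolved in 10 mM Tris, spotted on TLC and read by video densitometry. IC50 is the mean of triplicates in one experiment. Ratio is IC50 of sulfide over sulfoxide or sulfone.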

The species named for assay [9] is Rattus norvegicus. The assay is described as follows: Bioreduction experiment was conducted by incubation of the sulfoxides with rat liver S-9 fractions in aerobic conditions(air, without cofactors). The class given is functional. The method in brief: as §1
Assay [10] is filed under the species Rattus norvegicus. Description: Bioreduction experiment was conducted by incubation of the sulfoxides with rat liver S-9 fractions in aerobic conditions(air, control). It is filed as functional. The method in brief:
as §1

The nature of assay [11]: Concentration of drug required to reduce V-79 cell survival to 50% of controls in a SRB assay. It is filed as functional, cell-based. The following applies: Cricetulus griseus, V79. The method in brief:
as §3
Background: Sulforhodamine B stains cellular protein and so reports cell mass.

The species named for assay [12] is Rattus norvegicus. The assay is described as follows: Bioreduction experiment was conducted by incubation of the sulfoxides with rat liver S-9 fractions in aerobic conditions(N2, 2-hydroxypyrimidine). The class given is functional. The method in brief: as §1
Assay [13] in a line: Hypoxia-selective cytotoxicity required to reduce cell survival to 10% of controls using V-79 cells in the clonogenic assay, with N2. The class given is functional. The following applies: Cricetulus griseus, V79. The method in brief:
as §2

The nature of assay [14]: Hypoxic selectivity expressed as the ratio of IC50 values in air and nitrogen. It is filed as functional.
The species named for assay [15] is Rattus norvegicus. The assay is described as follows: Bioreduction experiment was conducted by incubation of the sulfoxides with rat liver S-9 fractions in anaerobic conditions(N2, benzaldehyde). It is filed as functional. The method in brief:
as §1

The species entered for assay [16] is Rattus norvegicus. The assay is described as follows: Bioreduction experiment was conducted by incubation of the sulfoxides with rat liver S-9 fractions in aerobic conditions(N2, acetaldehyde). The class given is functional. The essentials: as §1
The species entered for assay [17] is Rattus norvegicus. Description: Bioreduction experiment was conducted by incubation of the sulfoxides with rat liver S-9 fractions in anaerobic conditions(N2, without cofactors). It is filed as functional. The essentials:
as §1

With `Cl.[O-][S+](c1ccc(Nc2c3ccccc3nc3ccccc23)cc1)c1ccc(N(CCCl)CCCl)cc1` (configuration not stated), the Bioreduction in the assay listed under Rattus norvegicus [1] is 1.07%; in the assay listed under Rattus norvegicus [2], 0%; in the assay filed under Rattus norvegicus [3], 1.37%; in the assay listed under Rattus norvegicus [5] it was 0%; in the assay listed under Rattus norvegicus [6], 0%; in the assay filed under Rattus norvegicus [9], 0%. Moreover, the Bioreduction in the assay filed under Rattus norvegicus [10] is listed as 0%; in the assay listed under Rattus norvegicus [12], 1.34%; in the assay listed under Rattus norvegicus [15], 2.28%; in the assay listed under Rattus norvegicus [16], 1.79%; in the assay filed under Rattus norvegicus [17], 1.29%. The values for the IC90 in [4] and in assay [13] were 4950 µM and 180 µM, respectively. In addition, the E in the assay listed under Rattus norvegicus [7] is given as 2.63 -V. In assay [8], the Cytotoxicity is 0.07. Further, the pIC50 in assay [11] is 4.58. For the same molecule, in assay [14], the Selectivity was determined as 27.

What is called IC90 is the concentration at which the effect reaches the 90% level. A low value points to an effect from little substance. The pIC50 is −log10 of the IC50, conventionally taken in molar units. Read a low pIC50 as a high IC50.
